Experimental data reported in ChEMBL document CHEMBL4725387, “Synthesis and pharmacological evaluation of piperidine (piperazine)-amide substituted derivatives as multi-target antipsychotics” (Bioorg Med Chem Lett, 2020).
The source made the active and inactive calls. The rule behind the calls is not given here.

How the values were obtained:
[1] = test system: Rattus norvegicus; test: Memory enhancement effect in rat assessed as increase in total exploratory time for novel objects at 0.1 to 0.3 mg/kg, po administered 1 hr prior to acquisition trial and measured after 24 hrs by novel object recognition test; assay type: functional, organism-based; conditions: dose mg/kg 0.1-0.3, time 25.0 hrs
[2] = target: T1, 5-hydroxytryptamine receptor 1A (Homo sapiens, UniProt P08908); test: Binding affinity to 5HT1A receptor (unknown origin)
T1 sequence (P08908 whole entry): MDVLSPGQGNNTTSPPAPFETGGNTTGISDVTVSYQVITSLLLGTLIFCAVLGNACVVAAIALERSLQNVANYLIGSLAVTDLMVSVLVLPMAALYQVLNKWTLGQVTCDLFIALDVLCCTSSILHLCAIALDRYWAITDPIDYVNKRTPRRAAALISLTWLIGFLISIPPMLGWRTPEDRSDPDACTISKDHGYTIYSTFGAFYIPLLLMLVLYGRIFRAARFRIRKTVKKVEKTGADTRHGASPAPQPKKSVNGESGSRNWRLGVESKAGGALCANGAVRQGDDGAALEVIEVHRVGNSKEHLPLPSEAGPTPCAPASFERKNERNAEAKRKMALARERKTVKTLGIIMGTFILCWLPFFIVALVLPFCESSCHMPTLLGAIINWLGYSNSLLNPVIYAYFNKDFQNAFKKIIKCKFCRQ
Method in brief: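 Radioligand displacement binding. Ki is the mean ± SEM of three experiments.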

[3] = target: Histamine H1 receptor (Homo sapiens, UniProt P35367); test: Binding affinity to H1 receptor (unknown origin); assay type: ADME
Chain of Histamine H1 receptor (P35367 whole entry): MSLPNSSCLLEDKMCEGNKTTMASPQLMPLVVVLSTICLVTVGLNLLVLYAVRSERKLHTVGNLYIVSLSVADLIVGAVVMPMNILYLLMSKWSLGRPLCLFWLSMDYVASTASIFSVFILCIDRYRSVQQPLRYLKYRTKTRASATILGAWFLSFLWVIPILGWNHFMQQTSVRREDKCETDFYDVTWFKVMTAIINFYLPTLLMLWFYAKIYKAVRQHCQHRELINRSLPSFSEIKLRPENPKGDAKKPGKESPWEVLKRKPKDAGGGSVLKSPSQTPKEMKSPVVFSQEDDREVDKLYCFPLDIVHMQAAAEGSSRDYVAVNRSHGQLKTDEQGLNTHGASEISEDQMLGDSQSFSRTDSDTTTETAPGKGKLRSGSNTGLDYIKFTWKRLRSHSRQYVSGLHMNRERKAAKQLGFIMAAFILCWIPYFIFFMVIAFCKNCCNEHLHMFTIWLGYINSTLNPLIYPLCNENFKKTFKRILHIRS

[4] = target: T2, Adrenergic receptor alpha-1 (Homo sapiens, UniProt P35348+P25100+P35368); test: Binding affinity to alpha1 adrenergic receptor (unknown origin); assay type: protein assay
T2 sequence (P35348 whole entry): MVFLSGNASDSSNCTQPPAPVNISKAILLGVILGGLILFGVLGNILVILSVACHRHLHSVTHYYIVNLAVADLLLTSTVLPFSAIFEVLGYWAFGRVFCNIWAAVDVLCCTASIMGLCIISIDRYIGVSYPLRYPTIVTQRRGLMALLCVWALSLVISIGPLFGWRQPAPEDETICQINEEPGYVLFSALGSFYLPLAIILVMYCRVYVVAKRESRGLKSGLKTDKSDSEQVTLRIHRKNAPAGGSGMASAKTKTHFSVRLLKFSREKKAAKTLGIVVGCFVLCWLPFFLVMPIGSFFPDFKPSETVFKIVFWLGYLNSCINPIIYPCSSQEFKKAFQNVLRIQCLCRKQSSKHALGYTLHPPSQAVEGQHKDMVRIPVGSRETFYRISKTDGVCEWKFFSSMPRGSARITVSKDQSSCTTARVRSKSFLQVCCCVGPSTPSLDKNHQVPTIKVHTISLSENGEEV
T2 sequence (P25100 whole entry): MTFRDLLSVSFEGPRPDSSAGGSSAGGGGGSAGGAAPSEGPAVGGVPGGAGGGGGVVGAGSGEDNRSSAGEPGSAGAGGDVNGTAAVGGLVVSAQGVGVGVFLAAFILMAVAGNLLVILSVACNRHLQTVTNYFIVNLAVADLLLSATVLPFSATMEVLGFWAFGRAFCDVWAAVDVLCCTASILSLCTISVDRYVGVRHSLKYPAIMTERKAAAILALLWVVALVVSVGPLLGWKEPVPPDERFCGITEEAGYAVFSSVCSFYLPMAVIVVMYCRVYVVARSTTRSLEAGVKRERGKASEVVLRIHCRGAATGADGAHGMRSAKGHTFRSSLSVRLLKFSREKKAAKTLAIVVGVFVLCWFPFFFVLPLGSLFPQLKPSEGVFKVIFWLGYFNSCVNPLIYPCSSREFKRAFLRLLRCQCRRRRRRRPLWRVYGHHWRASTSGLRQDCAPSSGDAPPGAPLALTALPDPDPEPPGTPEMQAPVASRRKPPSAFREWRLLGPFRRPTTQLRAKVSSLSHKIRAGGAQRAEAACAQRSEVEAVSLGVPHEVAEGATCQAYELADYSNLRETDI
T2 sequence (P35368 whole entry): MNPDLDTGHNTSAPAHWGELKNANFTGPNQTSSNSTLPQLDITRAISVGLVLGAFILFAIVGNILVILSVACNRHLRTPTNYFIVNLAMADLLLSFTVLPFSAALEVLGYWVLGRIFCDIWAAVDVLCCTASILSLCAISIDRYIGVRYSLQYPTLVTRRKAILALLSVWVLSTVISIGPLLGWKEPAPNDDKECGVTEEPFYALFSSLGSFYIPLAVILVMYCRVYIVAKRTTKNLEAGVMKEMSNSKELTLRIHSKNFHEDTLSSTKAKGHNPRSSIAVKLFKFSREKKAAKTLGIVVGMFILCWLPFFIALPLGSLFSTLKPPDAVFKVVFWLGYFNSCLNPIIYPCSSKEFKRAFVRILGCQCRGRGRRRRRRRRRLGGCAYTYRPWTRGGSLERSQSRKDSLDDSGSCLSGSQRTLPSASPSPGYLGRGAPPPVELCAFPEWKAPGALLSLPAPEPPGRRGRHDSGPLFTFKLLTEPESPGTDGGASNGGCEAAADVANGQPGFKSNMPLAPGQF

[5] = test system: Rattus norvegicus; test: Antipsychotic activity in po dosed rat assessed as suppression in conditioned avoidance response measured after 90 mins by CAR test; assay type: functional
Method in brief: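 Rat conditioned avoidance responding tested 90 min after a single oral dose of 0.05, 0.15, 0.45 or 1.35 mg/kg in 30% PEG 400. n = 10 per group. Mean ± SEM, compared with vehicle (P < 0.05). ED50 reported.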

[6] = Induction of catalepsy in po dosed mouse by vertical grid and elevated bar test; assay type: organism-based; conditions: in vivo
Method in brief: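 Mouse catalepsy scored by vertical grid and elevated bar tests. Oral doses of 1, 5, 15, 45 and 100 mg/kg in 30% PEG 400. ED50 reported with 95% confidence limits.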

[7] = Therapeutic index, ratio of ED50 for induction of catalepsy in po dosed mouse to ED50 for antipsychotic activity in po dosed mouse assessed as suppression of apomorphine-induced climbing; assay type: toxicity, organism-based; conditions: in vivo, read-out: Ratio ED50
Method in brief: (§1)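 Therapeutic index is the catalepsy ED50 divided by the efficacy ED50 from the apomorphine climbing or MK-801 hyperactivity model. All were oral dosing in mice, vehicle 30% PEG 400.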

[8] = Therapeutic index, ratio of ED50 for induction of catalepsy in po dosed mouse to ED50 for antipsychotic activity in po dosed mouse assessed as reduction in MK-801-induced hyperlocomotor activity; assay type: toxicity, organism-based; conditions: in vivo, read-out: Ratio ED50; method in brief: as §1
[9] = AUC (0 to t) in rat at 10 mg/kg, po; assay type: ADME, organism-based; design: dose 10 mg/kg; conditions: in vivo
Method in brief: (§2)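 Male rats, n = 6 per group, given a single oral dose of 10 mg/kg. PK parameters taken from serum concentration–time profiles: Cmax, Tmax, t1/2, AUC0-t, AUC0-∞, CL/F, F%.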

[10] = AUC (0 to infinity) in rat at 10 mg/kg, po; assay type: ADME, organism-based; design: route oral, time infinity, dose 10 mg/kg; conditions: in vivo; method in brief: as §2
[11] = Half life in rat at 3 mg/kg, iv; assay type: ADME, organism-based; conditions: in vivo
Method in brief: (§3)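 Male rats, n = 6 per group, given a single intravenous dose of 3 mg/kg. PK parameters taken from serum concentration–time profiles: t1/2, AUC0-t, AUC0-∞, clearance.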

[12] = AUC (0 to infinity) in rat at 3 mg/kg, iv; assay type: ADME, organism-based; design: route intravenous, time infinity, dose 3 mg/kg; conditions: in vivo; method in brief: as §3

Ki [2]: 0.0035 µM | Ki [3]: 2.14 µM | Ki [4]: 3.296 µM | AUC(0-t) [9]: 9490 ng·h/mL | AUC [10]: 9638.27 ng·h/mL | half-life [11]: 3.68 h | AUC [12]: 931.48 ng·h/mL
SMILES: CC(=O)Nc1ccc(OCCCN2CCC(c3noc4cc(F)ccc34)CC2)cc1
Activity [1]: Active | Activity [5]: Dose-dependent effect | ED50 ([5]; 1.5 h): 0.28 mg/kg | ED50 [6]: 25.2 mg/kg | selectivity ratio [7]: 90 | selectivity ratio [8]: 133
